Data on 4 compounds can be found in ChEMBL document CHEMBL1152538, “Synthesis and biological evaluation of asymmetric gramicidin S analogues containing modified D-phenylalanine residues” (Bioorg Med Chem, 2009).

Values after ≈ are worked out from the molar mass of the structure shown. *1 amine or outer side, *2 acyl side, *3 side chain or, on linkers, in order; H or OH if unused. Where a SMILES comes first, the peptide text is derived from it. [ ]: non-standard residue; d: D form. The star is where a group is joined. X2 = C[N+](C)(C)c1ccc(C[C@H](N[*:1])C(=O)[*:2])cc1; Phe(4-NH2) = Nc1ccc(C[C@H](N)C(=O)O)cc1; Orn = NCCC[C@H](N)C(=O)O; PhAc = O=C(Cc1ccccc1)*; Piv = CC(C)(C)C(=O)* Some results are limits rather than exact numbers.

Data set [1] concerns Staphylococcus aureus. In words: Antibacterial activity against Staphylococcus aureus 7323 after 24 to 96 hrs by well microplate assay. Type of data set: functional. The method, boiled down:
(§1)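 Strains were kept at -70 °C, grown at 30 °C on sheep-blood Columbia agar, and suspended in saline to OD595 0.1, then diluted 10×. Inoculum was added at 2 µL per 100 µL Nutrient Broth with yeast extract (2 g/400 mL). Peptide stocks were 4 g/L in ethanol, diluted to 1000 mg/L in water, then twofold in broth (64–1 mg/L). Plates were held at 30 °C for 24–96 h. MIC was the lowest concentration inhibiting growth.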

The subject of data set [2] is Staphylococcus aureus. In words: Antibacterial activity against Staphylococcus aureus 7388 after 24 to 96 hrs by well microplate assay. The format is functional. The method, boiled down: as §1
Another data set has as its system Enterococcus faecalis. Kind of data set: Antibacterial activity against Enterococcus faecalis 1131 after 24 to 96 hrs by well microplate assay. Type of data set: functional. In short, it runs like this: as §1
A further data set concerns Escherichia coli. In words: Antibacterial activity against Escherichia coli ATCC 25922 after 24 to 96 hrs by well microplate assay. Type of data set: functional. The method, boiled down:
as §1

Data set [3] concerns Pseudomonas aeruginosa. In words: Antibacterial activity against Pseudomonas aeruginosa AK1 after 24 to 96 hrs by well microplate assay. Type of data set: functional. The method, boiled down:
as §1

The test system of data set [4] is Pseudomonas aeruginosa. Kind of data set: Antibacterial activity against Pseudomonas aeruginosa ATCC 19582 after 24 to 96 hrs by well microplate assay. Type of data set: functional. In short, it runs like this:
as §1

For data set [5], the system named is Streptococcus mitis. Kind of data set: Antibacterial activity against Streptococcus mitis BMS after 24 to 96 hrs by well microplate assay. Type of data set: functional. In short, it runs like this: as §1
For data set [6], the system named is Streptococcus mitis. Kind of data set: Antibacterial activity against Streptococcus mitis ATCC 33399 after 24 to 96 hrs by well microplate assay. Type of data set: functional. In short, it runs like this: as §1
Data set [7] can be described thus: Cytotoxicity against human erythrocytes assessed as hemolysis after 4 hrs by twofold dilution assay. The format is cell-based. The settings on record: Erythrocyte. The method, boiled down:
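Heparinised blood was spun at 1000g and 10 °C, and erythrocytes were washed three times in 0.85% saline and diluted to 1/25 packed volume. Peptide stocks were 1.5 mM in 30% DMSO/0.5 mM saline, sonicated if suspended, and twofold serially diluted in saline in triplicate rows. 1% Triton-X served as the lysis reference. Cells were incubated at 37 °C for 4 h and centrifuged, and the supernatant was read at A405 for % hemolysis.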

Data set [8] can be described thus: Cytotoxicity against human erythrocytes assessed as hemolysis at 12 uM after 4 hrs by twofold dilution assay. The format is cell-based, Erythrocyte. Conditions: read-out: Activity. In short, it runs like this: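 Freshly drawn heparinised blood was spun at 1000g and 10 °C. The erythrocytes were washed three times in 0.85% saline and diluted to 1/25 packed cell volume. Peptide stock was 1.5 mM in 30% DMSO/saline, sonicated if needed, and serially twofold diluted in saline across 10 wells, with 1% Triton-X as reference. Plates were held at 37 °C for 4 h, then centrifuged, and hemolysis percentage was read from supernatant A405.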

For data set [9], the system named is coagulase-negative Staphylococcus. In words: Antibacterial activity against coagulase-negative Staphylococcus CNS 5277 after 24 to 96 hrs by well microplate assay.
Data set [10] has the same test system. Kind of data set: Antibacterial activity against coagulase-negative Staphylococcus CNS 5115 after 24 to 96 hrs by well microplate assay.
The test system is the same in data set [11]. In words: Antibacterial activity against coagulase-negative Staphylococcus CNS 7368 after 24 to 96 hrs by well microplate assay.
A short description of data set [12]: Cytotoxicity against human erythrocytes assessed as hemolysis at 1.5 mM after 4 hrs by twofold dilution assay. The format is cell-based. Conditions: erythrocyte, 1500 µM.
Data set [13] in a line: Cytotoxicity against human erythrocytes assessed as hemolysis at 25 uM after 4 hrs by twofold dilution assay. Conditions: read-out: Activity. Type of data set: cell-based, Erythrocyte.

What is called MIC is the least concentration at which growth counts as inhibited. Read a high MIC as a less susceptible organism. The term EC50 denotes the concentration at which the effect is half-maximal. With `CC(C)C[C@@H]1NC(=O)[C@H](CCCN)NC(=O)[C@H](C(C)C)NC(=O)[C@@H]2CCCN2C(=O)[C@@H](Cc2ccccc2)NC(=O)[C@H](CC(C)C)NC(=O)[C@H](CCCN)NC(=O)[C@H](C(C)C)NC(=O)[C@@H]2CCCN2C(=O)[C@@H](Cc2ccccc2)NC1=O` [GRAMICIDIN S] (cyclo(L[dF]PV[Orn]L[dF]PV[Orn])), the MIC worked out at 8 µg/mL (≈ 7.01 µM) against Staphylococcus aureus [1]; 8 µg/mL (≈ 7.01 µM) in the data set on Staphylococcus aureus [2]; 16 µg/mL (≈ 14 µM) against Enterococcus faecalis; 32 µg/mL (≈ 28 µM) in the data set on Escherichia coli; 64 µg/mL (≈ 56.1 µM) with Pseudomonas aeruginosa [3]; 8 µg/mL (≈ 7.01 µM) against Pseudomonas aeruginosa [4]. Moreover, the MIC with Streptococcus mitis [5] was determined as 8 µg/mL (≈ 7.01 µM); in the data set on Streptococcus mitis [6], 4 µg/mL (≈ 3.5 µM); in [9], 16 µg/mL (≈ 14 µM); in data set [10], 16 µg/mL (≈ 14 µM); in data set [11], 8 µg/mL (≈ 7.01 µM). Also, in data set [7], the EC50 is 11.7 µM. For the same compound, the hemolysis at 4 h, 12 µM in data set [8] amounted to 50%.

In the case of `CC(C)C[C@@H]1NC(=O)[C@H](CCCN)NC(=O)[C@H](C(C)C)NC(=O)[C@@H]2CCCN2C(=O)[C@H](Cc2ccccc2)NC(=O)[C@H](CC(C)C)NC(=O)[C@H](CCCN)NC(=O)[C@H](C(C)C)NC(=O)[C@@H]2CCCN2C(=O)[C@H](Cc2ccc(NC(=O)Cc3ccccc3)cc2)NC1=O` (cyclo(FPV[Orn]L[Phe(4-NH2)](PhAc)PV[Orn]L)), the MIC in the data set with Staphylococcus aureus [1] was 8 µg/mL (≈ 6.28 µM); in the data set with Staphylococcus aureus [2] it was 16 µg/mL (≈ 12.6 µM); in the data set with Enterococcus faecalis it was 32 µg/mL (≈ 25.1 µM); in the data set with Escherichia coli, 32 µg/mL (≈ 25.1 µM); against Pseudomonas aeruginosa [3], more than 64 µg/mL; with Pseudomonas aeruginosa [4], more than 64 µg/mL. In addition, the MIC in the data set on Streptococcus mitis [5] was 8 µg/mL (≈ 6.28 µM); with Streptococcus mitis [6], 16 µg/mL (≈ 12.6 µM); in data set [9], 8 µg/mL (≈ 6.28 µM); in data set [10], 8 µg/mL (≈ 6.28 µM); in data set [11] it was 8 µg/mL (≈ 6.28 µM). The concentration giving a half-maximal response (EC50) in data set [7] is 9.35 µM. Further, the Activity entry in data set [12] was “Non-toxic”.

As for `CC(C)C[C@@H]1NC(=O)[C@H](CCCN)NC(=O)[C@H](C(C)C)NC(=O)[C@@H]2CCCN2C(=O)[C@H](Cc2ccccc2)NC(=O)[C@H](CC(C)C)NC(=O)[C@H](CCCN)NC(=O)[C@H](C(C)C)NC(=O)[C@@H]2CCCN2C(=O)[C@H](Cc2ccc([N+](C)(C)C)cc2)NC1=O.[I-]` (cyclo(FPV[Orn]L[X2]PV[Orn]L)), the MIC with Staphylococcus aureus [1] was 64 µg/mL; against Staphylococcus aureus [2] it was 32 µg/mL; with Enterococcus faecalis it was more than 64 µg/mL; against Escherichia coli it was 64 µg/mL; in the data set on Pseudomonas aeruginosa [3], more than 64 µg/mL; in the data set with Pseudomonas aeruginosa [4], more than 64 µg/mL. The minimal inhibitory concentration (MIC) with Streptococcus mitis [5] is 8 µg/mL; in the data set on Streptococcus mitis [6], 8 µg/mL; in data set [9] it was 16 µg/mL; in [10] it was 16 µg/mL; in data set [11], 32 µg/mL. In addition, in data set [7], the EC50 is 134 µM. Also, the Activity result in data set [12] is “Non-toxic”.

On to `CC(C)C[C@@H]1NC(=O)[C@H](CCCN)NC(=O)[C@H](C(C)C)NC(=O)[C@@H]2CCCN2C(=O)[C@H](Cc2ccccc2)NC(=O)[C@H](CC(C)C)NC(=O)[C@H](CCCN)NC(=O)[C@H](C(C)C)NC(=O)[C@@H]2CCCN2C(=O)[C@H](Cc2ccc(NC(=O)C(C)(C)C)cc2)NC1=O` (cyclo(FPV[Orn]L[Phe(4-NH2)](Piv)PV[Orn]L)), for which the MIC with Staphylococcus aureus [1] was 8 µg/mL (≈ 6.45 µM); against Staphylococcus aureus [2], 8 µg/mL (≈ 6.45 µM); against Enterococcus faecalis, 16 µg/mL (≈ 12.9 µM); with Escherichia coli, 32 µg/mL (≈ 25.8 µM); against Pseudomonas aeruginosa [3], 64 µg/mL (≈ 51.6 µM); against Pseudomonas aeruginosa [4] it was 64 µg/mL (≈ 51.6 µM). For the same compound, the MIC against Streptococcus mitis [5] was determined as 4 µg/mL (≈ 3.22 µM); against Streptococcus mitis [6], 4 µg/mL (≈ 3.22 µM); in data set [9], 8 µg/mL (≈ 6.45 µM); in data set [10], 8 µg/mL (≈ 6.45 µM); in data set [11], 8 µg/mL (≈ 6.45 µM). Further, in [13], the hemolysis at 4 h, 25 µM is 50%.
